Screening data (PubChem)
In the library only some 2% were active in any assay of this set; here they are far more common.
TPT1 inhibitor – C. albicans TPT1 enzyme inhibition | recombinant caTPT1, FP RNA substrate dephosphorylation | inhibition, % at 5 µM | 0.81% of 300,000 active | AID 1962;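 active = inhibition above the mean of all tested compounds plus 3 SD, set per screening campaign, cut at about 24% in these data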
Rpn11 block – inhibitors of human proteasome Rpn11 | human 26S proteasome, Ub4-pepOG fluorescence polarization; 20S core pre-blocked with epoxomicin | inhibition, % at 20 µM | 0.59% of 360,000 active | O00487;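 active = inhibition at 20 µM, scaled to each plate's controls, above about 33%, limit read from the data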
SENP1 inh – SENP1 (human) catalytic domain inhibition; inhibition, % at 10 µM; recombinant SENP1 catalytic domain, CyPet-SUMO1-YPet FRET cleavage; 0.21% of 360,000 active;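 active = inhibition at least 30% at 10 µM, raw YFP signal under a set limit, fluorescence ratio 0.5 to 1.5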
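material = recombinant human SENP1 catalytic domain, His6-tagged | quantity = 20 pM enzyme | reagent = 25 nM SUMO1 FRET substrate | compound dosing = 10 µM single point, 0.5% DMSO | timing = 50 min enzyme reaction, room temperature, light-protected | detection = FRET, CFP and YFP emission | control set = no-enzyme low, enzyme-DMSO high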
ATG4B inhibitor – blocks human ATG4B protease cleavage of LC3 substrate; ATG4B cleavage of LC3-PLA2, NBD-HPC fluorescence, 1 h; inhibition, % at 8.33 µM; 0.51% of 340,000 active; AID 504462; Q9Y4P1
CSN inh – CSN deneddylation inhibition. Purified CSN, SCF-Nedd8-OG deneddylation, fluorescence polarization. Q92905. inhibition, % at 12.5 µM. 0.38% of 360,000 active. AID 651999;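 active = pattern-corrected inhibition above about 35%, with an unprinted fluorescence ratio check between 0.5 and 1.5, limit read from the data, passing the limit was not always enough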
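assay system = purified human Csn5 enzyme expressed in HEK293T cells | amount = 0.24 nM enzyme | buffer or medium = Tris/NaCl/DTT buffer, pH 7.5 | reagent = 10 nM SCFSkp2-Nedd8OG | compound = one concentration, 12.5 µM, 0.25% DMSO | times = 90 min reaction at room temperature | signal = FP | read-out basis = % inhibition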
HNF4A DNA FP – change in binding of human HNF4 alpha to DNA; 0.3% of 360,000 active; P41235; activity change, % at 10 µM; HNF4a-FITC DNA binding, fluorescence polarization, 1 h; AID 1224865; in the data active = activity change above about 30%, passing the limit was not always enough
Target sequence (P41235 whole entry, looked up): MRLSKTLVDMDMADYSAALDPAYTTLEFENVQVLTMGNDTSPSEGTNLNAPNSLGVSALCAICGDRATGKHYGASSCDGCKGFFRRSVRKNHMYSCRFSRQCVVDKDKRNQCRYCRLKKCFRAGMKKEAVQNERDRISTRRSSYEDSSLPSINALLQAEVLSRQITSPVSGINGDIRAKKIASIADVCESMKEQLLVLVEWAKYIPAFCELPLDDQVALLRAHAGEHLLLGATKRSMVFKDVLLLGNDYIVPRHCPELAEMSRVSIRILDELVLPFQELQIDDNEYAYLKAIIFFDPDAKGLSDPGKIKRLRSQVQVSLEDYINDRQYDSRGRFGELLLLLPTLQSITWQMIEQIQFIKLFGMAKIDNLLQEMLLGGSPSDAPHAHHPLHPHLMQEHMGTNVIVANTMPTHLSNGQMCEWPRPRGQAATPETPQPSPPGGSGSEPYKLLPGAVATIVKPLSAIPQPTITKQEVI
Rpn11 inh conf – confirmation of human proteasome Rpn11 inhibitors. shares compounds with Rpn11 block. 29% of 1,900 active. purified human 26S proteasome, Ub4-pepOG fluorescence polarization; proteasome pretreated with epoxomicin. inhibition, % at 20 µM
MMP-2 counter – MMP-2 (human) inhibition counter-screen; shares compounds with Rpn11 block; recombinant MMP-2, FRET peptide cleavage fluorescence; inhibition, % at 20 µM; 4% of 1,900 active; AID 602330;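 also: human MMP-2 activated beforehand with APMA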
Thrombin FP – thrombin (bovine) inhibition counter-screen; shares compounds with Rpn11 block; bovine thrombin cleavage of Ub4-pepOG, fluorescence polarization; inhibition, % at 20 µM; 13% of 1,900 active; AID 602333;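 active = mean inhibition at least 40% at 20 µM, or signal 3 deviations below plate average, so some actives read negative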
A number is an active result; 0 = inactive; - = no result shown. Rule as the data show it, unless noted: active = inhibition above about 40%; inactive = the rest.

SMILES | TPT1 inhibitor | Rpn11 block | SENP1 inh | ATG4B inhibitor | CSN inh | HNF4A DNA FP | Rpn11 inh conf | MMP-2 counter | Thrombin FP
O=C(Nc1ccccc1F)c1csc(COCCO)n1 | - | 0 | 0 | - | 0 | 0 | - | - | -
COc1cc(C2NC(=O)N(C)C(C)=C2C(=O)OCc2ccccc2)cc(Br)c1O (stereo not given) | 0 | 0 | 0 | 0 | 0 | 0 | - | - | -
Cc1cc(-c2cc(C(=O)O)c3ccccc3n2)c(C)s1 | 0 | 36 | 0 | 0 | 0 | 0 | 0 | 0 | 0
CC(=O)C1=C(C)NC(SCC(=O)c2ccc(Cl)c(Cl)c2)=C(C#N)C1c1ccco1 (stereo not given) | 0 | 41.2 | 0 | 0 | 0 | 0 | 0 | 44.6 | 0
COCCN(C(=O)CSc1nnc(-c2ccncc2)n1C)c1c(N)n(CC(C)C)c(=O)[nH]c1=O | - | 0 | 0 | 0 | 0 | 0 | - | - | -
CCn1c2ccccc2c2cc(/C=N/NC(=O)c3cccc(C)c3)ccc21 | 0 | 147 | 0 | 0 | 45 | 0 | 0 | 0 | 0
Cn1ncc(Br)c1N1C(=O)CCC1=O | 0 | 0 | 0 | 0 | 0 | 0 | - | - | -
CCN1C(=O)/C(=C/c2cnn(CC)c2C)SC1=S | 0 | 0 | 0 | 0 | 0 | 0 | - | - | -
CC1C(=O)N(Cc2cn(Cc3ccco3)nn2)CCS(=O)(=O)N1Cc1ccc(-c2cccnc2)cc1 (stereo not given) | - | 46 | 0 | - | 0 | 0 | 0 | 0 | 0
O=C(N/N=C/c1ccc(-c2ccc([N+](=O)[O-])cc2)o1)c1cccnc1 | 0 | 84.8 | 0 | 0 | 0 | 0 | 48.8 | 0 | 0
Cc1ccc(CN2CCCN(Cc3c(C)cc(C)cc3C)S2(=O)=O)cc1 | 0 | 0 | 0 | 0 | 0 | 0 | - | - | -
CN(C)C(=O)CSc1cccc2cccnc12 | 0 | 69 | 0 | 0 | 0 | 0 | 0 | 0 | 0
O=C(Nc1cccc2nsnc12)c1ccc(-c2ccc(Br)cc2)o1 | 0 | 53 | 0 | 0 | 0 | 0 | 0 | 0 | 0
O=C1CN(c2ccccc2)C(=S)N1C(=O)c1ccc(Br)cc1 | 0 | 0 | 0 | 0 | 0 | 0 | - | - | -
CC(=O)Oc1ccccc1-c1nc(/C=C/c2ccccc2)no1 | - | 0 | 0 | 0 | 0 | 0 | - | - | -
CCCS(=O)(=O)NC(=O)C1(C)CCCN(C(=O)c2cc(C)nn2C(C)(C)C)C1 (stereo not given) | - | 0 | 0 | - | 0 | 0 | - | - | -
Cc1cc(C)c(S(=O)(=O)n2ccc(-c3ccc(OCCN(C)c4ccccn4)cc3)n2)c(C)c1 | 0 | 92 | 0 | 0 | 0 | 0 | 0 | 0 | 0
Cc1ccc(S(=O)(=O)NC(=O)Nc2cccc(S(=O)(=O)N(C)C)c2)cc1 | - | 0 | 0 | 0 | 0 | 0 | - | - | -
CCCCCCCCN1[C@@H](CC(=O)OCC)c2cc(F)ccc2S1(=O)=O | 0 | 0 | 0 | 0 | 0 | 0 | - | - | -
Nc1nc2ccccc2n1C(=O)c1ccco1 | - | 48.2 | 0 | 0 | 0 | 0 | 0 | 0 | 0
NS(=O)(=O)c1ccc(CCNC(=O)CCc2nc3sc4c(c3c(=O)[nH]2)CCCC4)cc1 | 0 | 41 | 0 | 0 | 0 | 0 | 0 | 0 | 0
C=CCNC(=O)/C(C#N)=C/c1c(N(Cc2ccccc2)Cc2ccccc2)nc2ccccn2c1=O | 0 | 46 | 0 | 0 | 0 | 0 | 0 | 0 | 0
CCN(C(=O)COC(=O)c1ccc2c(c1)OCO2)c1c(N)n(Cc2ccccc2)c(=O)[nH]c1=O | - | 0 | 0 | 0 | 0 | 0 | - | - | -
CC(SCc1ccc(C(=O)O)o1)c1ccc(C(=O)O)o1 (stereo not given) | 0 | 143 | 0 | 0 | 0 | 0 | 0 | 0 | 0
O=C(Nc1ccccc1-c1nnc(SCc2ccc(Cl)cc2)o1)c1ccccc1 | 0 | 66.4 | 0 | 0 | 0 | 0 | 0 | 0 | 0
CCOc1cc(/C=C2/C(=N)N3C(=NC2=O)SN=C3S(=O)(=O)CC)ccc1OC(=O)c1ccco1 | 0 | 56 | 0 | 0 | 0 | 0 | 0 | 0 | 0
